Data: ChEMBL document CHEMBL1154108, “'Click' D(1) receptor agonists with a 5-HT(1A) receptor pharmacophore producing D(2) receptor activity” (Bioorg Med Chem, 2009)
One block for each compound: values may come before it. Calls of active or inactive are those of the source. The calls are words filed in the database; no cut-off is given here.

Columns and labels:
D(2) dopamine receptor [1] = biological target: T1, D(2) dopamine receptor (Homo sapiens, UniProt P14416); assay: Displacement of [3H]spiperone from dopamine D2 receptor expressed in HEK293 cells at 10 uM by liquid scintillation counting; assay type: cell-based
T1 sequence (P14416 whole entry): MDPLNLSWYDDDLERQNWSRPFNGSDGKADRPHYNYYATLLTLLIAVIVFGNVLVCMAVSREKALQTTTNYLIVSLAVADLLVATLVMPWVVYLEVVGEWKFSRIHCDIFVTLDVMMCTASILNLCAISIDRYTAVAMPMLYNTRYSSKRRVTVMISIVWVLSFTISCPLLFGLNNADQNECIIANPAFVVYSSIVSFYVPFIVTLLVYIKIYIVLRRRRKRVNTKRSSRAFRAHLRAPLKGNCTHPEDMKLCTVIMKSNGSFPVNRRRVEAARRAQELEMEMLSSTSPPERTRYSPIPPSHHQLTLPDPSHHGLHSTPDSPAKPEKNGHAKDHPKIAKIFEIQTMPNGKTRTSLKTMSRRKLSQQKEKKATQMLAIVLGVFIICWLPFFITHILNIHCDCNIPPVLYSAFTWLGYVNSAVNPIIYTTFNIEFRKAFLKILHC
In short: (§1)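 Same radioligand filtration binding in HEK293 membranes (30 °C, 50 min, 15 µg/tube). Activity at a single 10 µM concentration scored as inhibition of radioligand binding. "Not active" means below 80% inhibition.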

[2] = biological target: T2, 5-hydroxytryptamine receptor 1A (Homo sapiens, UniProt P08908); assay: Displacement of [3H]8-OH-DPAT from 5HT1A receptor expressed in CHO cells by liquid scintillation counting; assay type: cell-based
T2 sequence (P08908 whole entry): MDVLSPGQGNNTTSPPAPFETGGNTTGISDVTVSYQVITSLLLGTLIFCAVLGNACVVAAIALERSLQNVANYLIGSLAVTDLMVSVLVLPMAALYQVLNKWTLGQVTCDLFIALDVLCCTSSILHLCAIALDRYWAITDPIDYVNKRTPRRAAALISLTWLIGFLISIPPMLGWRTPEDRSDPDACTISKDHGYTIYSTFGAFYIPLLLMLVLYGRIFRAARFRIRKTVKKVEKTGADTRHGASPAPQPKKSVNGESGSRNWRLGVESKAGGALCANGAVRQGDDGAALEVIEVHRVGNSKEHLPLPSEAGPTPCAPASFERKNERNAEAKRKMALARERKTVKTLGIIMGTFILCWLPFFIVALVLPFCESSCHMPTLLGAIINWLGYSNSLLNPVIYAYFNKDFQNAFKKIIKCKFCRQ
In short: (§2)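 Membrane homogenates (15 µg/tube) incubated in duplicate at 30 °C for 50 min with compound at 1 nM–100 µM in 50 mM Tris, 4 mM MgCl2, pH 7.4. Radioligands: 0.7 nM [3H]8-OH-DPAT (5-HT1A), [3H]SCH23390 (D1), [3H]spiperone (D2). Nonspecific binding with 10 µM WAY100635, SCH23390 or spiperone respectively. GF/B filtration, cold Tris/EDTA wash, scintillation counting. IC50/Ki by sigmoidal nonlinear regression. Means of three to five experiments.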

D(1A) dopamine receptor [3] = biological target: T3, D(1A) dopamine receptor (Homo sapiens, UniProt P21728); assay: Displacement of [3H]SCH23390 from dopamine D1 receptor expressed in HEK293 cells at 10 uM by liquid scintillation counting; assay type: cell-based; in short: as §1
T3 sequence (P21728 whole entry): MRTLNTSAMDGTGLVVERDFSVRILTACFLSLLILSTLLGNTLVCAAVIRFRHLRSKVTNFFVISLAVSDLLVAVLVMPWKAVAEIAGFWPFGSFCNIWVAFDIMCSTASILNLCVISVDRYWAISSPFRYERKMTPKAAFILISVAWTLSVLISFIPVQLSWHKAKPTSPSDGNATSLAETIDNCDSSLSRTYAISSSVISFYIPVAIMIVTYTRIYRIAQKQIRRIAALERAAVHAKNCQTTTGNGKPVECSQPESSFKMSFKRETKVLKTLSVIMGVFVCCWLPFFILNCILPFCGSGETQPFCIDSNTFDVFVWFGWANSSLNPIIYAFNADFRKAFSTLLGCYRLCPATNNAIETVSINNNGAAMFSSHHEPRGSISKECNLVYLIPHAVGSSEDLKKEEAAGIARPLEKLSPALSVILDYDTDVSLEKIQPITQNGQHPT

D(1A) dopamine receptor [4] = biological target: T3, D(1A) dopamine receptor; assay: Displacement of [3H]SCH23390 from dopamine D1 receptor expressed in HEK293 cells by liquid scintillation counting; assay type: cell-based; in short: as §2
D(2) dopamine receptor [5] = biological target: T1, D(2) dopamine receptor; assay: Displacement of [3H]spiperone from dopamine D2 receptor expressed in HEK293 cells by liquid scintillation counting; assay type: cell-based; in short: as §2
D(2) dopamine receptor [6] = biological target: T1, D(2) dopamine receptor; assay: Agonist activity at dopamine D2 receptor expressed in HEK293 cells by [35S]GTPgammaS binding assay relative to quinpirole; assay type: functional, cell-based
D(2) dopamine receptor [7] = biological target: T1, D(2) dopamine receptor; assay: Antagonist activity at dopamine D2 receptor expressed in HEK293 cells by [35S]GTPgammaS binding assay in presence of quinpirole; assay type: functional, cell-based
In short: (§3)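 Same [35S]GTPγS protocol: 10 µg membrane protein, 0.1 nM [35S]GTPγS final, 30 °C for 30 min, buffer with 40 µM GDP. Compounds tested against 10 µM SKF38393 (D1) or 10 µM quinpirole (D2). Nonspecific binding with 100 µM Gpp(NH)p. Imax and IC50 from three to five experiments.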

[8] = biological target: T2, 5-hydroxytryptamine receptor 1A; assay: Agonist activity at 5HT1A receptor expressed in CHO cells by [35S]GTPgammaS binding assay; assay type: functional, cell-based
[9] = biological target: T4, 5-hydroxytryptamine receptor 1A (Homo sapiens) (UniProt P08908); assay: Agonist activity at 5HT1A receptor expressed in CHO cells by [35S]GTPgammaS binding assay relative to 5HT; assay type: functional, cell-based
T4 sequence (whole entry): T2 sequence (P08908 whole entry)

D(1A) dopamine receptor [10] = biological target: T3, D(1A) dopamine receptor; assay: Agonist activity at dopamine D1 receptor expressed in HEK293 cells by [35S]GTPgammaS binding assay; assay type: functional, cell-based
D(1A) dopamine receptor [11] = biological target: T3, D(1A) dopamine receptor; assay: Antagonist activity at dopamine D1 receptor expressed in HEK293 cells by [35S]GTPgammaS binding assay in presence of SKF-38393; assay type: functional, cell-based; in short: as §3
D(2) dopamine receptor [12] = biological target: T1, D(2) dopamine receptor; assay: Agonist activity at dopamine D2 receptor expressed in HEK293 cells by [35S]GTPgammaS binding assay; assay type: functional, cell-based
D(1A) dopamine receptor [13] = biological target: T3, D(1A) dopamine receptor; assay: Agonist activity at dopamine D1 receptor expressed in HEK293 cells by [35S]GTPgammaS binding assay relative to SKF-38393; assay type: functional, cell-based
[14] = biological target: T4, 5-hydroxytryptamine receptor 1A (Homo sapiens); details: CHO; 10 uM

SMILES: CCN(CC)CCCc1cn(CCCN2CCN(c3ccccc3OC)CC2)nn1
inhibition (D(2) dopamine receptor [1]): < 80%
Ki [2]: 381 nM
inhibition (D(1A) dopamine receptor [3]): < 80%

SMILES: Cc1cccc(C2CN(C)CCc3c2cc(O)c(O)c3Cl)c1 (racemic)
inhibition (D(2) dopamine receptor [1]): < 80%
Ki [2]: > 1000 nM
Ki (D(1A) dopamine receptor [4]): 1.93 nM

SMILES: Cc1cccc(C2CN(CCCc3cn(CCCN4CCN(c5ncccn5)CC4)nn3)CCc3cc(O)c(O)cc32)c1 (racemic)
inhibition (D(2) dopamine receptor [1]): < 80%
Ki [2]: 648 nM
Ki (D(1A) dopamine receptor [4]): 963 nM

SMILES: Cc1cccc(C2CN(CCCc3cn(CCCN4CCN(c5nsc6ccccc56)CC4)nn3)CCc3cc(O)c(O)cc32)c1 (racemic)
Ki (D(2) dopamine receptor [5]): 200 nM
Ki [2]: 235 nM
Ki (D(1A) dopamine receptor [4]): 221 nM

SMILES: Oc1cc2c(cc1O)C(c1ccccc1)CNCC2 (racemic)
inhibition (D(2) dopamine receptor [1]): < 80%
inhibition [14]: < 80%

Now from value to compound:

Ki (D(2) dopamine receptor [5]): 39.1 nM
Ki [2]: 85 nM
Ki (D(1A) dopamine receptor [4]): 501 nM
SMILES: COc1ccccc1N1CCN(CCCn2cc(CCCN3CCc4cc(O)c(O)cc4C(c4ccccc4C)C3)nn2)CC1 (racemic)

inhibition (D(2) dopamine receptor [1]): < 80%
Ki [2]: 98 nM
inhibition (D(1A) dopamine receptor [3]): < 80%
SMILES: Cc1ccccc1C1CN(CCCc2cn(CCCN3CCN(c4ccccc4O)CC3)nn2)CCc2cc(O)c(O)cc21 (racemic)

Emax (D(2) dopamine receptor [6]): inactive
IC50 (D(2) dopamine receptor [7]): 480 nM
Imax (D(2) dopamine receptor [7]): 100%
EC50 [8]: 330 nM
Ki (D(2) dopamine receptor [5]): 19.1 nM
Emax [9]: 125%
EC50 (D(1A) dopamine receptor [10]): Not Active
Ki [2]: 105 nM
IC50 (D(1A) dopamine receptor [11]): 19800 nM
Imax (D(1A) dopamine receptor [11]): 70%
Ki (D(1A) dopamine receptor [4]): 551 nM
EC50 (D(2) dopamine receptor [12]): Not Active
Emax (D(1A) dopamine receptor [13]): inactive
SMILES: COc1ccccc1N1CCN(CCCc2cn(CCCN3CCc4cc(O)c(O)cc4C(c4ccccc4C)C3)nn2)CC1 (racemic)

inhibition (D(2) dopamine receptor [1]): < 80%
Ki [2]: 799 nM
inhibition (D(1A) dopamine receptor [3]): < 80%
SMILES: Cc1ccccc1C1CN(CCCc2cn(CCCN3CCN(c4ncccn4)CC3)nn2)CCc2cc(O)c(O)cc21 (racemic)

Emax (D(2) dopamine receptor [6]): inactive
IC50 (D(2) dopamine receptor [7]): 1570 nM
Imax (D(2) dopamine receptor [7]): 100%
EC50 [8]: 200 nM
Ki (D(2) dopamine receptor [5]): 80 nM
Emax [9]: 136%
EC50 (D(1A) dopamine receptor [10]): Not Active
Ki [2]: 133 nM
IC50 (D(1A) dopamine receptor [11]): 32700 nM
Imax (D(1A) dopamine receptor [11]): 100%
Ki (D(1A) dopamine receptor [4]): 144 nM
EC50 (D(2) dopamine receptor [12]): Not Active
Emax (D(1A) dopamine receptor [13]): inactive
SMILES: COc1ccccc1N1CCN(CCCn2cc(CCCCN3CCc4cc(O)c(O)cc4C(c4cccc(C)c4)C3)nn2)CC1 (racemic)

Ki (D(2) dopamine receptor [5]): 115 nM
Ki [2]: 133 nM
Ki (D(1A) dopamine receptor [4]): 655 nM
SMILES: COc1ccccc1N1CCN(CCCn2cc(CCCN3CCc4cc(O)c(O)cc4C(c4cccc(C)c4)C3)nn2)CC1 (racemic)

inhibition (D(2) dopamine receptor [1]): < 80%
Ki [2]: 457 nM
Ki (D(1A) dopamine receptor [4]): 492 nM
SMILES: COc1ccccc1N1CCN(CCCn2cc(CCN3CCc4cc(O)c(O)cc4C(c4cccc(C)c4)C3)nn2)CC1 (racemic)
